Test results: ChEMBL document CHEMBL1949523, “Synthesis and evaluation of aza-peptidyl inhibitors of the lysosomal asparaginyl endopeptidase, legumain” (Bioorg Med Chem Lett, 2012)
Calls of active or inactive are those of the source. No cut-off for these calls is given here.

Legend:
Legumain = molecular target: T1, Legumain (Mus musculus, UniProt O89017); test: Inhibition of mouse recombinant legumain using Cbz-Ala-Ala-Asn-AMC as substrate measured every 30 secs for 2.5 hrs by fluorimetry
T1 sequence (O89017 whole entry): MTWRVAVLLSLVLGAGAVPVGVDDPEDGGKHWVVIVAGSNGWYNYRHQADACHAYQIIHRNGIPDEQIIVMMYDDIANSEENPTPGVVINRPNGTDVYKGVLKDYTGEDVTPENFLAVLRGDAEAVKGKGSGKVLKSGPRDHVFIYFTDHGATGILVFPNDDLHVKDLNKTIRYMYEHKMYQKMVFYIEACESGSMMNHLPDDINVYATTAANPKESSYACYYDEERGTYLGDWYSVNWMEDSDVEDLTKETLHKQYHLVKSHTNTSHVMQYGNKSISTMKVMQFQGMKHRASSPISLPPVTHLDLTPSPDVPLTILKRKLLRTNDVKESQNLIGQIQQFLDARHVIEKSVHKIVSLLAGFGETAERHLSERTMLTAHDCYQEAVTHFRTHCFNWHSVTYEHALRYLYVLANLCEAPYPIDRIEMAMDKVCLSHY

[1] = Inhibition of cathepsin L using Cbz-Phe-Arg-AMC as substrate measured every 30 secs for 2.5 hrs by fluorimetry
Legumain (Mus musculus) = molecular target: T2, Legumain (Mus musculus) (UniProt O89017); test: Binding affinity to legumain in mouse RAW264.7 cells at 0.1 to 10 uM after 60 mins by SDS-PAGE analysis; type: cell-based
T2 sequence (whole entry): T1 sequence (O89017 whole entry)
Outline: (§1)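 RAW 264.7 macrophages incubated with Cy5-labeled probes for 60 min across a concentration range. Cells lysed hypotonically, labeled proteins resolved on 12.5% SDS-PAGE, detected by in-gel fluorescence scanning.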

[2] = molecular target: T3, Pro-cathepsin H (Mus musculus) (UniProt P49935); test: Binding affinity to cathepsin H in mouse RAW264.7 cells at 10 uM after 60 mins by SDS-PAGE analysis; type: cell-based; outline: as §1
T3 sequence (whole entry): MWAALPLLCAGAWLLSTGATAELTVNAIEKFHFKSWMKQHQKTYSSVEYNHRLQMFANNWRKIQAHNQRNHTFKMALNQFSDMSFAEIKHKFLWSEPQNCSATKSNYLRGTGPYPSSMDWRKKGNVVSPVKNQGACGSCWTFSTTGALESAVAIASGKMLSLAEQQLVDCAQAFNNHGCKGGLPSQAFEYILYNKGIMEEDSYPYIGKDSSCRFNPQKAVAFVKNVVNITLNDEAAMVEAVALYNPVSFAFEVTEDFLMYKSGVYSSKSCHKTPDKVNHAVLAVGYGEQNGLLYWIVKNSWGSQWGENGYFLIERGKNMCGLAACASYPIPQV

[3] = molecular target: Cathepsin B (Mus musculus) (UniProt P10605); test: Binding affinity to cathepsin B in mouse RAW264.7 cells at 10 uM after 60 mins by SDS-PAGE analysis; type: cell-based; outline: as §1
Cathepsin B (Mus musculus), sequence (P10605 80-333 limits assumed): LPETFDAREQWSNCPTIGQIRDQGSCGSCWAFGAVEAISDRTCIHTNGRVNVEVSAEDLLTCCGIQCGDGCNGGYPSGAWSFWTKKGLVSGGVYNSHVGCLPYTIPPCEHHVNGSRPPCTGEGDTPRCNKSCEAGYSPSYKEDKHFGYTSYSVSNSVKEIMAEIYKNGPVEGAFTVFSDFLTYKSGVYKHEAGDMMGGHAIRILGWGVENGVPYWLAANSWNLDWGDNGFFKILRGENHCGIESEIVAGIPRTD

IC50 (Legumain)	IC50 [1]	other results	Structure (SMILES)
0.141 µM			C/C=C(\NC(C)=O)C(=O)N1CCC[C@H]1C(=O)NN(CC(N)=O)C(=O)/C=C/C(=O)OCC
0.0083 µM	> 1000 µM		CCOC(=O)/C=C/C(=O)N(CC(N)=O)NC(=O)[C@@H]1CCCN1C(C)=O
> 1 µM			CCOC(=O)/C=C/C(=O)N(CC(N)=O)NC(=O)[C@@H]1CCCN1C(=O)c1cccc(NC(C)=O)c1
0.0086 µM	358 µM		C#CC[C@H](NC(C)=O)C(=O)N1CCC[C@H]1C(=O)NN(CC(N)=O)C(=O)C1OC1C(=O)OCC (some centres not stated)
> 1 µM			CCOC(=O)/C=C/C(=O)N(CC(N)=O)NC(=O)[C@@H]1CCCN1C(=O)[C@@H]1Cc2ccccc2CN1C(C)=O
0.0044 µM	106 µM		CCOC(=O)C1OC1C(=O)N(CC(N)=O)NC(=O)[C@@H]1CCCN1C(=O)C1(NC(C)=O)CC1 (some centres not stated)
		Activity (Legumain (Mus musculus)): Active; Activity [2]: Active; Activity [3]: Active	CCOC(=O)C1OC1C(=O)N(CC(N)=O)NC(=O)[C@@H]1CCCN1C(=O)CCCCCNC(=O)CCCCCN1/C(=C/C=C/C=C/C2=[N+](CC)c3ccc(S(=O)(=O)O)cc3C2(C)C)C(C)(C)c2cc(S(=O)(=O)[O-])ccc21 (some centres not stated)
0.167 µM			CCOC(=O)/C=C/C(=O)N(CC(N)=O)NC(=O)[C@@H]1CCCN1C(=O)[C@H]1CSCN1C(C)=O
0.198 µM			CCOC(=O)/C=C/C(=O)N(CC(N)=O)NC(=O)[C@@H]1CCCN1C(=O)C(C)(C)NC(C)=O
0.267 µM			CCOC(=O)/C=C/C(=O)N(CC(N)=O)NC(=O)[C@@H]1CCCN1C(=O)c1ccc(CNC(C)=O)cc1
		Activity (Legumain (Mus musculus)): Active; Activity [2]: Active; Activity [3]: Active	CCOC(=O)[C@@H]1O[C@H]1C(=O)N(CC(N)=O)NC(=O)[C@@H]1CCCN1C(=O)C1(NC(=O)CCCCCNC(=O)CCCCCN2/C(=C/C=C/C=C/C3=[N+](CC)c4ccc(S(=O)(=O)O)cc4C3(C)C)C(C)(C)c3cc(S(=O)(=O)[O-])ccc32)CC1
0.0081 µM	890 µM		CCOC(=O)C1OC1C(=O)N(CC(N)=O)NC(=O)[C@@H]1CCCN1C(=O)[C@H](CC)NC(C)=O (some centres not stated)
0.0093 µM	> 1000 µM		CCOC(=O)/C=C/C(=O)N(CC(N)=O)NC(=O)[C@@H]1CCCN1C(=O)C1(NC(C)=O)CC1
		Activity (Legumain (Mus musculus)): Active	CCOC(=O)/C=C/C(=O)N(CC(N)=O)NC(=O)[C@@H]1CCCN1C(=O)[C@H](CC)NC(=O)CCCCCNC(=O)CCCCCN1/C(=C/C=C/C=C/C2=[N+](CC)c3ccc(S(=O)(=O)O)cc3C2(C)C)C(C)(C)c2cc(S(=O)(=O)[O-])ccc21
0.0093 µM	370 µM		CCOC(=O)C1OC1C(=O)N(CC(N)=O)NC(=O)[C@@H]1CCCN1C(C)=O (some centres not stated)
0.148 µM			CCOC(=O)/C=C/C(=O)N(CC(N)=O)NC(=O)[C@@H]1CCCN1C(=O)C(NC(C)=O)=C(C)C
0.017 µM	855 µM		C#CC[C@H](NC(C)=O)C(=O)N1CCC[C@H]1C(=O)NN(CC(N)=O)C(=O)/C=C/C(=O)OCC
0.0065 µM	964 µM		CCOC(=O)/C=C/C(=O)N(CC(N)=O)NC(=O)[C@@H]1CCCN1C(=O)[C@H](CC)NC(C)=O
		Activity (Legumain (Mus musculus)): Active	CCOC(=O)/C=C/C(=O)N(CC(N)=O)NC(=O)[C@@H]1CCCN1C(=O)CCCCCNC(=O)CCCCCN1/C(=C/C=C/C=C/CC2=[N+](CC)c3ccc(S(=O)(=O)O)cc3C2(C)C)C(C)(C)c2cc(S(=O)(=O)[O-])ccc21
> 1 µM			CCOC(=O)/C=C/C(=O)N(CC(N)=O)NC(=O)[C@@H]1CCCN1C(=O)[C@H](Cc1ccc(O)c([N+](=O)[O-])c1)NC(C)=O
